Converted amounts (≈) assume the structure as drawn.
What was measured:
Enterococcus faecalis = experiment: Antibacterial activity against Enterococcus faecalis C21560 in liquid culture by turbidity method; assay type: functional
How it was run: (§1)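 MIC is the lowest concentration giving 100% inhibition of bacterial growth in liquid culture, read by turbidity.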

Staphylococcus aureus [1] = experiment: Antibacterial activity against Staphylococcus aureus MB2865 in liquid culture by turbidity method; assay type: functional; how it was run: as §1
[2] = biological target: T1, Type-2 angiotensin II receptor (Homo sapiens, UniProt P50052); experiment: Inhibition of AT2 receptor
T1 sequence (P50052 whole entry): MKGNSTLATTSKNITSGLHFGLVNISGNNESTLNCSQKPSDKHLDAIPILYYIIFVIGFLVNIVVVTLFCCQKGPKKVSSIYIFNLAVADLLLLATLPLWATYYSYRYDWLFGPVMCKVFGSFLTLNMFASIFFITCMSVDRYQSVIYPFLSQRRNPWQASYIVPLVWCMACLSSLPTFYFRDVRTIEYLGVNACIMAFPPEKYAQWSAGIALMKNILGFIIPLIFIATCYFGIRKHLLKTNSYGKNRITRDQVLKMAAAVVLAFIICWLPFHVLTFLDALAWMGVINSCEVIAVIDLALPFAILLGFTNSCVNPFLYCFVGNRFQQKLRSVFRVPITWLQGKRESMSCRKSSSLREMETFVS
How it was run: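 AT2 IC50 derived from four dose levels per compound, following a published protocol.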

Staphylococcus aureus [3] = experiment: Antibacterial activity against Staphylococcus aureus infected in mouse model assessed as reduction of >= 2 log 10 cfu kidney burden; assay type: functional
How it was run: (§2)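 Systemic S. aureus infection mouse model (SATOA). Compounds were given iv; […]. Kidney bacterial burden (cfu) was compared with untreated control. ED99 is the dose giving a reduction of at least 2 log10 cfu in kidney burden.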

Streptococcus pneumoniae = experiment: Antibacterial activity against Streptococcus pneumoniae CL2883 in liquid culture by turbidity method; assay type: functional; how it was run: as §1
Staphylococcus aureus [4] = experiment: Antibacterial activity against Staphylococcus aureus infected in mouse model assessed as reduction of kidney burden iv relative to control
Staphylococcus aureus [5] = experiment: Antibacterial activity against Staphylococcus aureus infected in mouse model assessed as reduction of kidney burden at 0.5 mg/kg, iv relative to control; assay type: functional; how it was run: as §2

Row | SMILES | MIC (Enterococcus faecalis) [µg/mL] | MIC (Staphylococcus aureus [1]) [µg/mL] | IC50 [2] [nM] | ED99 (Staphylococcus aureus [3]) [mg/kg] | MIC (Streptococcus pneumoniae) [µg/mL] | Activity (Staphylococcus aureus [4]) | Activity (Staphylococcus aureus [5])
1 | CO/C(C)=C1/NC(=O)[C@H]([C@@H](C)O)NC(=O)c2csc(n2)-c2cc(O)c(-c3nc(C(=O)NCCCN4CCOCC4)cs3)nc2-c2csc(n2)[C@@H]2COC(=O)c3c4c5c(cccc5n3O)COC(=O)[C@@H](O[C@H]3C[C@](C)(O)[C@H](N(C)C)[C@H](C)O3)[C@@H](OC4)[C@H](NC(=O)c3csc1n3)c1nc(cs1)C(=O)N2 | 0.016 (≈ 10.7 nM) | 0.011 (≈ 7.35 nM) | 260 | 0.24 | 0.007 (≈ 4.68 nM) | 4.68 | –
2 | CO/C(C)=C1/NC(=O)[C@H]([C@@H](C)O)NC(=O)c2csc(n2)-c2cc(O)c(-c3nc(C(=O)NCCCN4CCN(C)CC4)cs3)nc2-c2csc(n2)[C@@H]2COC(=O)c3c4c5c(cccc5n3O)COC(=O)[C@@H](O[C@H]3C[C@](C)(O)[C@H](N(C)C)[C@H](C)O3)[C@@H](OC4)[C@H](NC(=O)c3csc1n3)c1nc(cs1)C(=O)N2 | 0.12 (≈ 79.5 nM) | 0.015 (≈ 9.94 nM) | < 10 | 0.13 | 0.00095 (≈ 0.63 nM) | – | 5.8
